Test results reported in ChEMBL document CHEMBL4334554, “Structure-Guided Design of Substituted Biphenyl Butanoic Acid Derivatives as Neprilysin Inhibitors” (ACS Med Chem Lett, 2020).
The source made the active and inactive calls. The calls are words filed in the database; no cut-off is given here.

Assays:
[1] = Apparent half life in monkey; format: ADME, Macaca mulatta; conditions: rhesus monkey, in vivo; read-out: t1/2(app) (converted)
[2] = Apparent half life in dog; format: ADME, Canis lupus familiaris; conditions: in vivo, read-out: t1/2(app) (converted)
[3] = Volume of distribution at steady state in Sprague-Dawley rat at 1 mg/kg, iv measured upto 24 hrs by HPLC-MS/MS analysis; format: ADME, organism-based; conditions: in vivo, read-out: Vdss
[4] = AUC (0 to 7 hrs) in Sprague-Dawley rat at 1 mg/kg, iv measured upto 24 hrs by HPLC-MS/MS analysis; format: ADME, organism-based; set-up: time < 7 hr, dose 1 mg/kg, route intravenous; conditions: in vivo
[5] = Clearance in Sprague-Dawley rat at 1 mg/kg, iv measured upto 24 hrs by HPLC-MS/MS analysis; format: ADME, organism-based; conditions: in vivo
[6] = Clearance in monkey plasma; format: ADME, cell-free, Macaca mulatta; conditions: rhesus monkey
[7] = Clearance in dog plasma; format: ADME, cell-free, Canis lupus familiaris
[8] = Terminal half life in Sprague-Dawley rat at 1 mg/kg, iv measured upto 24 hrs by HPLC-MS/MS analysis; format: ADME, organism-based; conditions: in vivo, read-out: beta t1/2 (converted)
[9] = Half life in Sprague-Dawley rat at 1 mg/kg, iv; format: ADME, organism-based; conditions: in vivo
[10] = Plasma concentration in Sprague-Dawley rat at 30 mg/kg, po; format: ADME, organism-based; conditions: in vivo
How it was run: (§1)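 ANP potentiation model in conscious, chronically cannulated adult male Sprague–Dawley rats. Rats received an IV infusion of rat ANP to saturate the clearance receptors, so that ANP was removed mainly by NEP. The ethyl ester prodrug was then dosed orally. Blood was sampled at baseline and at intervals up to 8 h. Plasma ANP was read as % baseline, alongside parent plasma levels.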

[11] = Intrinsic clearance in human Hepatocyte assessed per million cells; format: ADME, cell-based; conditions: hepatocytes, read-out: CLH
[12] = Oral bioavailability in Sprague-Dawley rat at 3 mg/kg; format: ADME, organism-based; conditions: in vivo
[13] = Intrinsic clearance in rat Hepatocyte assessed per million cells; format: ADME, cell-based; conditions: hepatocytes, read-out: CLH
[14] = Clearance in Sprague-Dawley rat at 1 mg/kg, iv; format: ADME, organism-based; conditions: in vivo
Rattus norvegicus [15] = assay: In vivo inhibition of NEP in Sprague-Dawley rat assessed as increase in PANP level at 30 mg/kg, po measured after 15 mins; format: functional, organism-based
How it was run: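 Conscious, chronically cannulated adult male Sprague–Dawley rats received an IV infusion of rat ANP to saturate natriuretic peptide clearance receptors, so ANP elimination relied mainly on NEP. The ethyl ester prodrug was then given orally at 30 mg/kg. Blood was drawn at baseline before dosing and at intervals up to 8 h, and plasma ANP was expressed as % baseline, with parallel PK.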

[16] = Stability in human liver microsomes assessed as intrinsic clearance; format: ADME, Microsome; conditions: read-out: CLH
[17] = Stability in rat liver microsomes assessed as intrinsic clearance; format: ADME, Microsome; conditions: read-out: CLH
[18] = Volume of distribution in Sprague-Dawley rat at 1 mg/kg, iv; format: ADME, organism-based; conditions: in vivo
[19] = Prodrug activation in dog; set-up: species or system Canis lupus familiaris
[20] = Cmax in Sprague-Dawley rat at 3 mg/kg, po measured upto 24 hrs by HPLC-MS/MS analysis; format: ADME, organism-based; set-up: dose 3 mg/kg, route oral; conditions: in vivo
[21] = Oral bioavailability in Sprague-Dawley rat at 3 mg/kg measured upto 24 hrs by HPLC-MS/MS analysis; format: ADME, organism-based; conditions: in vivo
[22] = Prodrug activation in rat
[23] = Prodrug activation in monkey; set-up: species or system Macaca mulatta; conditions: rhesus monkey
Rattus norvegicus [24] = assay: In vivo inhibition of NEP in po dosed Sprague-Dawley rat assessed as increase in PANP level measured up to 8 hrs; format: functional, organism-based; how it was run: as §1
[25] = AUC (0 to 7 hrs) in Sprague-Dawley rat at 3 mg/kg, po measured upto 24 hrs by HPLC-MS/MS analysis; format: ADME, organism-based; set-up: time < 7 hr, dose 3 mg/kg, route oral; conditions: in vivo

## O=C(O)CCC(=O)N[C@@H](CC(=O)O)Cc1ccc(-c2cccc(Cl)c2)cc1
[1]
  half-life: 4 h
[2]
  half-life: 0.8 h
[3]
  Vd: 0.1 L/kg
[4]
  AUC(0-t) at 7 h: 8.73 µM·h
[5]
  clearance: 5 mL/min/kg
[6]
  clearance: 3 mL/min/kg
[7]
  clearance: 29 mL/min/kg
[8]
  half-life: 0.8 h

## COc1ccc(Cl)cc1-c1ccc(C[C@H](CC(=O)O)NC(=O)CCC(=O)O)cc1
[3]
  Vd: 0.1 L/kg
[4]
  AUC(0-t) at 7 h: 8.1 µM·h
[5]
  clearance: 5 mL/min/kg
[8]
  half-life: 1 h

## O=C(O)CCC(=O)N[C@@H](CC(=O)O)Cc1ccc(-c2ccccc2)cc1
[9]
  half-life: 2.5 h
[10]
  concentration: > 2 µM
[11]
  hepatocyte CLint: 0.68 µL/min/1e6 cells
[12]
  bioavailability: 66%
[13]
  hepatocyte CLint: 2.1 µL/min/1e6 cells
[14]
  clearance: 11 mL/min/kg
Rattus norvegicus [15]
  inhibition: Active
[16]
  microsomal CLint: < 3.42 µL/min/mg
[17]
  microsomal CLint: < 3.42 µL/min/mg
[18]
  Vd: 0.2 L/kg

## CCOC(=O)[C@H](C)C[C@@H](Cc1ccc(-c2ccccc2)cc1)NC(=O)CCC(=O)O
Rattus norvegicus [15]
  inhibition: Active

## CCOC(=O)C[C@@H](Cc1ccc(-c2cccc(Cl)c2)cc1)NC(=O)CCC(=O)O
[19]
  Activity: 5%
[20]
  Cmax: 12.6 µM
[21]
  bioavailability: 42%
[22]
  Activity: 99%
[23]
  Activity: 69%
Rattus norvegicus [24]
  inhibition: Dose-dependent effect
[25]
  AUC(0-t) at 7 h: 10.1 µM·h

## CCOC(=O)C[C@@H](Cc1ccc(-c2cc(Cl)ccc2OC)cc1)NC(=O)CCC(=O)O
[20]
  Cmax: 5.38 µM
[21]
  bioavailability: 25%
[25]
  AUC(0-t) at 7 h: 5.63 µM·h
